“And” between values parts separate entries of the source, which are not always exact repeats. Equal entries are not always repeated.
Tests used:
[1] = test system: HEK-293T; test: Multiplex assay against HEK293T; format: toxicity, cell-based; settings: human
Outline: (§1)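 Live cells were stained at seeding with Hoechst33342, BioTracker Green Microtubule Cytoskeleton Dye, MitoTracker Red and Annexin V Alexa Fluor 680. Following compound addition, they were imaged on a CQ1 microscope at 37°C and 5% CO2 and gated by CellPathfinder machine learning into Hoechst high-intensity objects or normal cells, with normal cells split into healthy, pyknosed or fragmented nuclei and pyknosed cells into mitotic or apoptotic. Tubulin, mitochondrial-mass and membrane-permeability phenotypes are per cents of healthy-nucleus cells.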

[2] = test system: U2OS; test: Multiplex assay against U2OS; format: toxicity, cell-based; settings: human; outline: as §1
[3] = 24 h, 1 µM, compound concentration 1 uM
[4] = 24 h, 10 µM, compound concentration 10 uM
[5] = 48 h, 1 µM, compound concentration 1 uM
[6] = 48 h, 10 µM, compound concentration 10 uM
[7] = 12 h, 1 µM, compound concentration 1 uM
[8] = 12 h, 10 µM, compound concentration 10 uM

Cl.Clc1ccc2nsnc2c1NC1=NCCN1 [TIZANIDINE HYDROCHLORIDE]
Total Cell Count [1, 3]: 597 and 434 | Population Apoptotic (%) [1, 4]: 32% and 29% | Population Fragmented Nuclei (%) [1, 4]: 11% and 10% | Population Healthy Nuclei (%) [1, 4]: 78% and 81% | Population Hoechst High Intensity Objects (%) [1, 4]: 5% and 6% | Population Membrane Permeable-Phenotype (%) [1, 4]: 1% and 0% | Population Mitochondria Different-Phenotype (%) [1, 4]: 23% and 46% | Population Mitotic Cells (%) [1, 4]: 67% and 70% | Population Normal (%) [1, 4]: 94% and 93% | Population Pyknosed Nuclei (%) [1, 4]: 9% and 7% | Population Tubulin-Different-Phenotype (%) [1, 4]: 18% | Total Cell Count [1, 4]: 621 and 443 | Population Apoptotic (%) [1, 5]: 17% and 33% | Population Fragmented Nuclei (%) [1, 5]: 16% and 14% | Population Healthy Nuclei (%) [1, 5]: 77% and 79% | Population Hoechst High Intensity Objects (%) [1, 5]: 2% and 3% | Population Membrane Permeable-Phenotype (%) [1, 5]: 3% and 1% | Population Mitochondria Different-Phenotype (%) [1, 5]: 13% and 19% | Population Mitotic Cells (%) [1, 5]: 82% and 66% | Population Normal (%) [1, 5]: 97% and 96% | Population Pyknosed Nuclei (%) [1, 5]: 6% | Population Tubulin-Different-Phenotype (%) [1, 5]: 10% and 7% | Total Cell Count [1, 5]: 1005 and 661 | Population Apoptotic (%) [1, 6]: 24% and 25% | Population Fragmented Nuclei (%) [1, 6]: 19% and 13% | Population Healthy Nuclei (%) [1, 6]: 74% and 81% | Population Hoechst High Intensity Objects (%) [1, 6]: 3% and 5% | Population Membrane Permeable-Phenotype (%) [1, 6]: 1% | Population Mitochondria Different-Phenotype (%) [1, 6]: 13% and 23% | Population Mitotic Cells (%) [1, 6]: 75% | Population Normal (%) [1, 6]: 96% and 94% | Population Pyknosed Nuclei (%) [1, 6]: 5% and 4% | Population Tubulin-Different-Phenotype (%) [1, 6]: 10% and 19% | Total Cell Count [1, 6]: 995 and 600 | Population Apoptotic (%) [2, 7]: 82% and 85% | Population Fragmented Nuclei (%) [2, 7]: 20% and 10% | Population Healthy Nuclei (%) [2, 7]: 73% and 78% | Population Hoechst High Intensity Objects (%) [2, 7]: 2% and 1% | Population Membrane Permeable-Phenotype (%) [2, 7]: 6% and 3% | Population Mitochondria Different-Phenotype (%) [2, 7]: 1% and 2% | Population Mitotic Cells (%) [2, 7]: 17% and 14% | Population Normal (%) [2, 7]: 97% and 98% | Population Pyknosed Nuclei (%) [2, 7]: 5% and 10% | Population Tubulin-Different-Phenotype (%) [2, 7]: 2% and 3% | Total Cell Count [2, 7]: 306 and 140 | Population Apoptotic (%) [2, 8]: 77% and 90% | Population Fragmented Nuclei (%) [2, 8]: 31% and 22% | Population Healthy Nuclei (%) [2, 8]: 61% and 66% | Population Hoechst High Intensity Objects (%) [2, 8]: 2% | Population Membrane Permeable-Phenotype (%) [2, 8]: 7% and 14% | Population Mitochondria Different-Phenotype (%) [2, 8]: 2% and 7% | Population Mitotic Cells (%) [2, 8]: 22% and 10% | Population Normal (%) [2, 8]: 97% | Population Pyknosed Nuclei (%) [2, 8]: 6% and 10% | Total Cell Count [2, 8]: 280 and 98 | Population Apoptotic (%) [2, 3]: 90% and 89% | Population Fragmented Nuclei (%) [2, 3]: 19% and 15% | Population Healthy Nuclei (%) [2, 3]: 72% and 73% | Population Hoechst High Intensity Objects (%) [2, 3]: 0% and 4% | Population Membrane Permeable-Phenotype (%) [2, 3]: 4% and 7% | Population Mitochondria Different-Phenotype (%) [2, 3]: 2% and 4% | Population Mitotic Cells (%) [2, 3]: 9% and 10% | Population Normal (%) [2, 3]: 99% and 95% | Population Pyknosed Nuclei (%) [2, 3]: 8% and 11% | Population Tubulin-Different-Phenotype (%) [2, 3]: 5% and 6% | Total Cell Count [2, 3]: 381 and 172 | Population Apoptotic (%) [2, 4]: 65% and 86% | Population Fragmented Nuclei (%) [2, 4]: 29% and 25% | Population Healthy Nuclei (%) [2, 4]: 62% and 61% | Population Hoechst High Intensity Objects (%) [2, 4]: 2% | Population Membrane Permeable-Phenotype (%) [2, 4]: 4% and 12% | Population Mitochondria Different-Phenotype (%) [2, 4]: 1% and 7% | Population Mitotic Cells (%) [2, 4]: 34% and 13% | Population Normal (%) [2, 4]: 97% | Population Pyknosed Nuclei (%) [2, 4]: 8% and 13% | Population Tubulin-Different-Phenotype (%) [2, 4]: 1% and 11% | Total Cell Count [2, 4]: 327 and 118 | Population Apoptotic (%) [2, 5]: 86% and 90% | Population Fragmented Nuclei (%) [2, 5]: 11% and 17% | Population Healthy Nuclei (%) [2, 5]: 80% and 74% | Population Hoechst High Intensity Objects (%) [2, 5]: 1% and 3% | Population Membrane Permeable-Phenotype (%) [2, 5]: 2% and 5% | Population Mitochondria Different-Phenotype (%) [2, 5]: 1% and 2% | Population Mitotic Cells (%) [2, 5]: 13% and 9% | Population Normal (%) [2, 5]: 98% and 96% | Population Pyknosed Nuclei (%) [2, 5]: 7% and 8% | Population Tubulin-Different-Phenotype (%) [2, 5]: 2% and 3% | Total Cell Count [2, 5]: 512 and 260 | Population Apoptotic (%) [2, 6]: 93% and 76% | Population Fragmented Nuclei (%) [2, 6]: 18% and 22% | Population Healthy Nuclei (%) [2, 6]: 75% and 65% | Population Hoechst High Intensity Objects (%) [2, 6]: 2% and 4% | Population Membrane Permeable-Phenotype (%) [2, 6]: 5% and 15% | Population Mitochondria Different-Phenotype (%) [2, 6]: 1% and 5% | Population Normal (%) [2, 6]: 97% and 95% | Population Pyknosed Nuclei (%) [2, 6]: 6% and 11% | Population Tubulin-Different-Phenotype (%) [2, 6]: 3% and 7%

Source: ChEMBL document CHEMBL5724801, “EUbOPEN Chemogenomics Library - Multiplex” (2024)
